Assay outcomes deposited in PubChem by several laboratories.
CHOP inhibitor = blocks CHOP induction under ER stress | CHO-K1 CHOP-promoter luciferase, tunicamycin-induced, 15-18 h | inhibition, % at 10 µM | hit rate 3.8% among 220,000;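 active means compounds that reduced the stress-induced luciferase reporter signal by more than about 70% of percent inhibition, limit read from the data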
UPR XBP1 act = adaptive UPR (XBP1) activation; hit rate 0.33% among 330,000; CHO-XBP1 luciferase reporter, IRE1-XBP1 UPR activation, luminescence; percent of tunicamycin response, DMSO as zero; activation, % at 20 µM;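 active means versus positive control, 20 µM dose yields 30% or more activation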
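Test system: CHO-XBP1 luciferase reporter cells | Buffer or medium: Serum-containing F12 medium, 10% FBS | Schedule: 6 h compound exposure at 37 °C, 5% CO2 | Detection: Steady-Glo luciferase glow luminescence, 10 min after reagent addition | Read-out basis: Activation, % of tunicamycin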
CHOP UPR activ = apoptotic UPR (CHOP) activation; CHO-CHOP luciferase reporter, luminescence; percent of tunicamycin response over DMSO baseline; AID 449763; hit rate 0.34% among 330,000; activation, % at 10 µM;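 active means at 10 µM dose, activation of 40% or more, normalized to positive control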
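Evaluation: % reporter activation, DMSO baseline versus tunicamycin full activation; System: CHO-CHOP luciferase reporter cell line; Input: 500 cells/well; Incubation: 6 h compound treatment, 37 °C; Measured by: Steady-Glo luciferase luminescence; Dosing: one dose, 10 µM in 0.5% DMSO; Buffer or medium: F12 medium, 10% FBS; Benchmarks: positive tunicamycin 10 µg/mL, negative DMSO alone.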
GAA850 FXN act = frataxin GAA850 promoter activation; hit rate 0.56% among 360,000; HEK293 lucGAA850 FXN promoter luciferase reporter, 24 h; percent of 10 µM SAHA response; activation, % at 6 µM; AID 540364;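 active means activation above the average of all compounds screened plus 3 SD, cutoff fixed separately per campaign, cut at about 7.5% in these data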
Large screens that a line does not name were inactive. Only a selection was taken, and hits are over-represented in it overall.

CCOC(=O)/C(=C\c1cccnc1)C(=O)c1cc(C(C)=O)c(Nc2ccccc2)s1	none (no result: CHOP inhibitor)
CCOC(=O)C1=C(N)N2C(=O)C(C)SC2=C(C(=O)OC)C1c1ccccc1OC (centres undefined)	CHOP inhibitor 82
Cc1cccc(N2CCN(C(=S)Nc3ccc4nc(N5CCN(C)CC5)cc(C)c4c3)CC2)c1C	CHOP inhibitor 105 (no result: UPR XBP1 act, CHOP UPR activ)
CN(C)CCCN(C(=O)/C=C/c1cccs1)c1nc2ccc(F)cc2s1	none
C=C(C)COc1ccc(-c2nc(N)ncc2Oc2ccc(OC)cc2)c(O)c1	none
CC(=O)NCCNc1nc2cc(-c3cccc(Cl)c3)sc2c(=O)n1C	none (no result: CHOP inhibitor, UPR XBP1 act, CHOP UPR activ)
CCCCn1cnc2c(cnn2-c2ccc(F)cc2)c1=O	none
O=C(Oc1ccc(/C=N/Nc2ccccc2)cc1)c1ccccc1	none
O=C(Sc1cccc2cccnc12)c1ccc(F)cc1	CHOP inhibitor 91, CHOP UPR activ 69 (no result: GAA850 FXN act)
COc1ccc(C(C[N+](=O)[O-])c2c(-c3ccccc3)cc3ccccn23)cc1 (centres undefined)	none
CCOc1cc(-c2c(C#N)c(N)nc3c2CCCC3C)ccc1O (centres undefined)	none
CN(C)C=Nc1ccc2nc3c(cc2c1)[nH]c1ccccc13	GAA850 FXN act 9.2 (no result: CHOP inhibitor)
CCCNC(=O)C1(C)CCCN(C(=O)c2cccc(OC(F)(F)F)c2)C1 (centres undefined)	none (no result: CHOP inhibitor, UPR XBP1 act, CHOP UPR activ)
CSc1ccc(/C=N/Nc2cccc(C(=O)O)c2)cc1	CHOP inhibitor 85, GAA850 FXN act 9.1 (no result: UPR XBP1 act, CHOP UPR activ)
CCCc1cc2c(cc1NC(=O)c1ccc(Br)cc1)OCO2	CHOP inhibitor 83
CN(Cc1ccccc1)c1nccn2ccnc12	none (no result: CHOP inhibitor, UPR XBP1 act, CHOP UPR activ)
Cc1ccc(C(=O)c2cc(C)sc2NC(=O)CN2CCN(C(=O)c3ccco3)CC2)cc1	CHOP inhibitor 82
Cc1noc(C)c1C(=O)Nc1sc2c(c1C(N)=O)CCCCC2	CHOP inhibitor 91
CC(=O)Nc1ccc(-c2ccnc3c2CC(C(=O)Nc2cccc(N(C)C)c2)O3)cc1 (centres undefined)	none (no result: CHOP inhibitor, UPR XBP1 act, CHOP UPR activ)
CC(C)(C)C1CCc2onc(C(=O)Nc3cccnc3)c2C1 (centres undefined)	none
Cc1nc2c(OCc3ccc(Cl)cc3)cccn2c1N(C)C(=O)CCC1CCCC1	none (no result: CHOP inhibitor, UPR XBP1 act, CHOP UPR activ)
CCCCCCc1nc2nc(Cl)c(Cl)nc2[nH]1	none (no result: CHOP inhibitor, UPR XBP1 act, CHOP UPR activ)
C/C(=C\c1ccccc1)C(=O)N1CCN(c2cccc(C(F)(F)F)c2)CC1	CHOP inhibitor 82
S=C(NCc1ccco1)N1CCN(c2ccc(Cl)cc2)CC1	none
CCc1cc(C(=O)OC)c(NC(=O)CN2CCN(C(=O)c3ccco3)CC2)s1	none (no result: CHOP inhibitor)
CCN(CC)c1ccc2cc(NC(=O)CCC(=O)O)c(=O)oc2c1	CHOP inhibitor 88
C#C[C@]1(O)CC[C@H]2[C@@H]3CCc4cc(OC)ccc4[C@H]3CC[C@@]21C	CHOP inhibitor 70.1
Cc1ccccc1Cn1c(=O)n(-c2ccccc2)c(=O)c2ccc(C(=O)NCc3ccco3)cc21	CHOP inhibitor 81
CCCCn1c(=N)n(CC(O)COc2ccccc2)c2ccccc21 (centres undefined)	none
O=C(NNC(=O)c1cc2cc3ccccc3nc2s1)c1ccc(F)cc1	CHOP inhibitor 89
COc1cccc(NC(=O)CCC2CCN(C(=O)C(OC)c3ccccc3)CC2)c1 (centres undefined)	none (no result: CHOP inhibitor, UPR XBP1 act, CHOP UPR activ)
C=CCn1c(=O)c2ccc(C(=O)NCc3ccccc3)cc2n(Cc2ccc(Cl)cc2)c1=O	CHOP inhibitor 86
CC(C)(C)c1cc(C(C)(C)C)cc(S(=O)(=O)CCc2ccccn2)c1	CHOP inhibitor 70
C/C(=N\NC(=O)c1cc(C)nc2ccccc12)c1ccccn1	CHOP UPR activ 85 (no result: CHOP inhibitor)
CCC(=O)c1ccc(OCC(O)CN2CCN(C(c3ccccc3)c3ccccc3)CC2)cc1 (centres undefined)	CHOP inhibitor 86
Cc1cc(C(=O)N2CCC2(C)C(=O)Nc2cccc3ccccc23)nn1C (centres undefined)	none (no result: CHOP inhibitor, UPR XBP1 act, CHOP UPR activ)
O=[N+]([O-])c1ccc(OCc2cccc(COc3ccc([N+](=O)[O-])cc3)n2)cc1	CHOP inhibitor 83.0
Cc1cc(Br)cc(C)c1NC(=S)NC(=O)CC(C)C	CHOP inhibitor 92
CN(C)c1ccc(/C=N\Nc2nc(-c3ccccc3)cc(=O)[nH]2)cc1	CHOP inhibitor 89
O=S(=O)(NCCc1csc(-c2cccnc2)n1)c1ccc(Cl)s1	CHOP inhibitor 78.1
CC1=C(C(=O)OCc2ccccc2)C(c2ccc(C)cc2)NC(=O)N1 (centres undefined)	none (no result: CHOP inhibitor, UPR XBP1 act, CHOP UPR activ)
Cc1c(C(=O)NCc2ccc3c(c2)OCO3)oc2ccc(S(=O)(=O)N3CCC(C)CC3)cc12	none
O=P(OC1CCCCC1)(OC1CCCCC1)C(O)c1c(Cl)cccc1Cl (centres undefined)	CHOP inhibitor 84.0
Cc1c(NC(=O)c2cc3ccccc3o2)cccc1-n1cnnn1	none (no result: CHOP inhibitor, UPR XBP1 act, CHOP UPR activ)
O=C(O)c1ccc(NC2=C/C(=N/S(=O)(=O)c3cccs3)c3ccccc3C2=O)cc1	none (no result: CHOP inhibitor, UPR XBP1 act, CHOP UPR activ)
S=C(NCc1ccco1)N1CCN(Cc2ccc(Cl)cc2Cl)CC1	CHOP inhibitor 74.1
CS(=O)(=O)N1CCN(c2ccc(NC(=O)c3ccc(-c4ccc(Cl)cc4)o3)cc2)CC1	CHOP inhibitor 75
COc1cccc(N=c2oc3c(C)ncc(CO)c3cc2C(=O)Nc2ccccc2OC)c1	none (no result: UPR XBP1 act, CHOP UPR activ, GAA850 FXN act)
Cc1nc(N2CCCCC2)c2c(C)c(C(=O)Nc3ccccc3C(F)(F)F)sc2n1	CHOP inhibitor 70.6
CC1(Cc2ccccc2OC(F)(F)F)C(=O)Nc2c(Cl)ccc(Cl)c21 (centres undefined)	none (no result: CHOP inhibitor, UPR XBP1 act, CHOP UPR activ)
COc1ccc(C)c2sc(N(CCN(C)C)C(=O)/C=C/c3cccs3)nc12	none (no result: CHOP inhibitor)
Cc1noc(C)c1NC(=O)N(C)C[C@H]1OCc2cnnn2CCCC(=O)N([C@@H](C)CO)C[C@H]1C	none (no result: CHOP inhibitor, UPR XBP1 act, CHOP UPR activ)
O=C(N/N=C1\CCS(=O)(=O)c2ccc(F)cc21)c1ccc(O)cc1	none
CCCN(CCC)C(=O)CC(c1ccccc1)c1cc(Br)ccc1O (centres undefined)	CHOP inhibitor 91.9
Cc1cccc(Cc2cccc(C)c2O)c1O	none (no result: CHOP inhibitor, UPR XBP1 act, CHOP UPR activ)
COCCN1C[C@@H](CO)O[C@@H](n2cnc3c(N(C)C(C)C)ncnc32)C1	none (no result: CHOP inhibitor, UPR XBP1 act, CHOP UPR activ)
CCc1c(C#N)c(SCCC(=O)Nc2ccc(C)cc2)nc2c1C(=O)CC(C)(C)C2	CHOP inhibitor 85
O=C(O)c1ccc(N/N=C/c2ccc(OC(=O)c3cccc(Cl)c3)cc2)cc1	CHOP inhibitor 79
COc1ccc(-c2cc(C(=O)OCC(=O)Nc3cc(C)on3)c3ccccc3n2)cc1OC	CHOP inhibitor 88
CCOC(=O)C1=C(C)N(C)C(C)=C(C(=O)OCC)C1c1ccc(C(=O)OC)cc1	none
CCOC(=O)c1sc(Nc2ccc(OCC)cc2)nc1C	CHOP inhibitor 73
O=C(Nc1cccc(Cl)c1N1CCCC1)c1ccc(Br)o1	CHOP inhibitor 73
CC(/C=N/NC(=O)c1cc(-c2ccc(C)s2)[nH]n1)=C\c1ccccc1	CHOP inhibitor 95.7
